Assay results reported in ChEMBL document CHEMBL2046385, “Palau'amine and related oroidin alkaloids dibromophakellin and dibromophakellstatin inhibit the human 20S proteasome” (J Nat Prod, 2012).
The source made the active and inactive calls. The calls are words filed in the database; no cut-off is given here. Peptide text beside a SMILES is read from it. * marks the point of attachment. Cbz = O=C(OCc1ccccc1)*

Tests used:
Homo sapiens [1] = species: Homo sapiens; test: Reversible inhibition of purified human 20S proteasome at pH >7.5
Procedure, shortened: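 Compound preincubated in assay buffer (50 mM Tris-HCl, 0.03% SDS) at pH 7.5 or 8.0 for varying times before enzyme addition. Residual inhibition of 1 nM purified human 20S proteasome then read by fluorogenic AMC release at 37 °C over 30 min.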

Homo sapiens [2] = species: Homo sapiens; test: Irreversible inhibition of chymotryptic-like of purified human 20S proteasome assessed as Suc-LLVY-AMC substrate at 0.5 to 1 uM
Procedure, shortened: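 Suc-LLVY-AMC 50 μM (Km). AMC fluorescence λex 380/λem 440. Vmax taken from linear portions and plotted against [E]. An irreversible inhibitor intersects the horizontal axis rather than passing through the origin.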

Homo sapiens [3] = species: Homo sapiens; test: Irreversible inhibition of chymotryptic-like of purified human 20S proteasome assessed as Suc-LLVY-AMC substrate at 10 to 50 uM measured after drug washout
HeLa [4] = test: Inhibition of 20S proteasome in TNFalpha-stimulated human HeLa cells assessed as accumulation of ubiquitinylated cellular proteins at 1 uM after 2 hrs using DAPI staining by fluorescence confocal microscopic analysis; assay type: cell-based
Procedure, shortened: (§1)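 HeLa cells grown on glass coverslips in MEM with 10% FBS and penicillin/streptomycin. Treated 2 h with 1.0 μM compound or 0.1% DMSO vehicle, TNFα 20 ng/mL stimulation for 2 h. Fixed in 4% paraformaldehyde, permeabilized with 0.5% Triton, blocked in 5% BSA/0.05% Tween-20. […] anti-ubiquitin (P4D1) 1:250 overnight at 4 °C, then Alexa546 secondary; DAPI nuclear stain. DIC and confocal imaging, with quantification of ubiquitin fluorescence intensity.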

HeLa [5] = test: Inhibition of 20S proteasome in TNFalpha-stimulated human HeLa cells assessed as accumulation of ubiquitinylated cellular proteins at 1 uM after 2 hrs using DAPI staining by DIC image analysis; assay type: cell-based; procedure, shortened: as §1
HeLa [6] = test: Inhibition of 26S proteasome-mediated IkappaBalpha proteasomal degradation in TNFalpha-stimulated human HeLa cells at 1 uM treated 30 mins before TNFalpha challenge measured after 30 mins using DAPI staining by confocal microscopy analysis; assay type: cell-based
Procedure, shortened: (§2)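 HeLa cells on coverslips in MEM with 10% FBS were pretreated 30 min with 1 μM compound or 0.1% DMSO vehicle, then given 20 ng/mL TNFα for 30 min or left unstimulated. Fixed in paraformaldehyde, permeabilized with Triton, blocked in BSA/Tween. Mouse anti-IκBα (L35A5) 1:250 overnight at 4 °C, then Alexa-labelled secondary; DAPI counterstain. Confocal imaging with quantified IκBα fluorescence intensity; p-value versus vehicle/TNFα.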

HeLa [7] = test: Inhibition of 26S proteasome-mediated IkappaBalpha proteasomal degradation in human HeLa cells at 1 uM after 30 mins using DAPI staining by confocal microscopy analysis; assay type: cell-based; procedure, shortened: as §2
[8] = Inhibition of chymotryptic-like of purified human 20S proteasome using Suc-LLVY-AMC as substrate after 30 mins by fluorescence assay
Procedure, shortened: (§3)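 Purified human 20S core at 1 nM in 50 mM Tris-HCl pH 7.5 with 0.03% SDS, 37 °C. Fluorogenic substrate was used at its Km. Released AMC was read at ex 380/em 460 nm every minute for 30 min. The maximal (linear) rate was used to derive IC50. Each value is the mean of three or more independent experiments.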

[9] = Inhibition of caspase-like of purified human 20S proteasome using Z-LLE-AMC as substrate after 30 mins by fluorescence assay; procedure, shortened: as §3
[10] = Inhibition of tryptic-like of purified human 20S proteasome using Boc-LRR-AMC as substrate after 30 mins by fluorescence assay; procedure, shortened: as §3
[11] = Inhibition of chymotryptic-like of purified human 20S immunoproteasome
Homo sapiens [12] = species: Homo sapiens; test: Reversible inhibition of chymotryptic-like of purified human 20S proteasome assessed as Suc-LLVY-AMC substrate at 1 uM measured after drug washout
Procedure, shortened: (§4)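 Washout assay. Human 20S proteasome (1 nM) was exposed to vehicle or inhibitor (1 or 10 μM), then assayed for CT-L activity with Suc-LLVY-AMC as in the main assay. The mixture was washed through a 10K centrifugal filter with 500 volumes of reaction buffer. Retentate CT-L activity was compared with the prewash activity.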

Homo sapiens [13] = species: Homo sapiens; test: Irreversible inhibition of chymotryptic-like of purified human 20S proteasome assessed as Suc-LLVY-AMC substrate at 1 uM measured after drug washout; procedure, shortened: as §4

Row | Structure (SMILES) | IC50 [8] | IC50 [9] | IC50 [10] | IC50 [11] | other results
1 | NC[C@@H]1[C@H]2CN3C(=O)c4cccn4[C@@H]4NC(N)=N[C@@]43[C@@H]2[C@]2(N=C(N)N[C@H]2O)[C@H]1Cl [listing 1 of 2 here] | – | – | – | – | inhibition (Homo sapiens [1]): Active; inhibition (Homo sapiens [2]): Active; inhibition (Homo sapiens [3]): Active; inhibition (HeLa [4]): Active; inhibition (HeLa [5]): Active; inhibition (HeLa [6]): Active; inhibition (HeLa [7]): Active
2 | NC[C@@H]1[C@H]2CN3C(=O)c4cccn4[C@@H]4NC(N)=N[C@@]43[C@@H]2[C@]2(N=C(N)N[C@H]2O)[C@H]1Cl (racemic) | 5.5 µM | 3 µM | > 100 µM | 4 µM | –
3 | CC(C)C[C@@H](C=O)NC(=O)[C@H](CC(C)C)NC(=O)[C@H](CC(C)C)NC(=O)OCc1ccccc1 (Cbz-Leu-Leu-Leu-aldehyde) | – | – | – | – | inhibition (Homo sapiens [12]): Active
4 | NC[C@@H]1[C@H]2CN3C(=O)c4cccn4[C@@H]4NC(N)=N[C@@]43[C@@H]2[C@]2(N=C(N)N[C@H]2O)[C@H]1Cl [listing 2 of 2 here] | 2.5 µM | 1.6 µM | – | 2.3 µM | –
5 | CC[C@H](C)[C@H](NC(=O)[C@H]([C@@H](C)CC)N(C)C(C)=O)C(=O)N[C@H](C(=O)N[C@@H](CC(C)C)C(=O)[C@@]1(C)CO1)[C@@H](C)O | – | – | – | – | inhibition (Homo sapiens [13]): Active

Continued, in another order:

Row | IC50 [8] | IC50 [9] | IC50 [10] | IC50 [11] | Structure (SMILES) | other results
6 | > 100 µM | > 100 µM | > 100 µM | > 100 µM | O=c1c2cc(Br)c(Br)n2cc2n1CCC2 | –
7 | 25.3 µM | 27.1 µM | > 100 µM | 18.7 µM | NC1=N[C@]23CCCN2C(=O)c2cc(Br)c(Br)n2[C@@H]3N1 (racemic) [DIBROMOPHAKELLIN] | –
8 | 11.9 µM | 16.1 µM | > 100 µM | 6.2 µM | O=C1N[C@H]2n3c(cc(Br)c3Br)C(=O)N3CCC[C@]23N1 (racemic) [DIBROMOPHAKELLSTATIN] | –
